High-throughput results from PubChem.
A selection: hits, their analogues and other compounds. The true share with any hit is near 2.5%.
ROCK2 blocker: blocks human Rho kinase 2 activity; hit rate 0.35% among 60,000; inhibition, % at 6 µM; purified ROCK2, Kinase-Glo ATP depletion luminescence; O75116;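 active means inhibition above the screen-wide mean inhibition plus 3 SD, cut at about 18% in these data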
SF1 activator: SF-1 (human) activation. activation, % at 10 µM. AID 522. CHO-K1 Gal4-SF-1 LBD luciferase reporter; % increase over DMSO SF-1-specific signal. Q13285. hit rate 1.9% among 65,000;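 active means activation above the mean activation of all tested compounds plus 3 SD, cut at about 50% in these data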
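Material: Gal4–SF-1 LBD one-hybrid luciferase reporter in CHO-K1 cells | Amount: 4,000 cells per well | Compound dosing: 10 µM single point, 1% DMSO | Schedule: 20 h compound treatment, 37 °C | Measured by: SteadyLite luciferase luminescence | Evaluation: Percent activation versus DMSO | Control set: DMSO-treated SF-1-transfected cells as negative, DMSO-treated mock-transfected cells lacking SF-1 as background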
RORa activator: activates the human nuclear receptor RORA; P35398; CHO-K1 Gal4-RORA LBD luciferase reporter, luminescence; percent increase over mock-subtracted basal signal; activation, % at 10 µM; hit rate 1.5% among 65,000;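 active means activation above the mean of all tested compounds plus 3 SD, cut at about 49% in these data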
MT1-MMP txn act: MT1-MMP promoter transcription activation | HT1080 MT1-MMP promoter luciferase reporter, luminescence, overnight; hits give high values | activation factor at 10 µM | hit rate 0.16% among 86,000;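 active means activation factor of at least 2 for MT1-MMP transcription at 10 µM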
JNK3 inh: JNK3 (human) kinase inhibition | AID 746 | P53779 | hit rate 0.61% among 60,000 | inhibition, % at 8 µM | purified JNK3 kinase activity, HTS; in the data active means inhibition above about 17%
Target sequence (P53779 whole entry, looked up): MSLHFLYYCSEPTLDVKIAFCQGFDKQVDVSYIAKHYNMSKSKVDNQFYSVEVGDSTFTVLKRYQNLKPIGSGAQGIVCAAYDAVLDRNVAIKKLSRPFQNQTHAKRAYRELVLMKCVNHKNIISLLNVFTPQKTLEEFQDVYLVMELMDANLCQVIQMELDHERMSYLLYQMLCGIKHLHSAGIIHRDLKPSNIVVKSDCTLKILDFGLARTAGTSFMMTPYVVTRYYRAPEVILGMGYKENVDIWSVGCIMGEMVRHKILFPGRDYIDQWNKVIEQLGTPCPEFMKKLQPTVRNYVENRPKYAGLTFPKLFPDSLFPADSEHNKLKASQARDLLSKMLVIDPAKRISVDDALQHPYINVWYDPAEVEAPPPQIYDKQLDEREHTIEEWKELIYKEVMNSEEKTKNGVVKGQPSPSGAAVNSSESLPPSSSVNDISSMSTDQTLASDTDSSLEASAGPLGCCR
PKA kinase inh: inhibitors of human protein kinase A; hit rate 0.1% among 65,000; inhibition, % at 6 µM; P17612; PKA Kemptide phosphorylation, Kinase-Glo ATP luminescence;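 active means inhibition above the screen-wide mean inhibition plus 3 SD, cut at about 21% in these data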
Numbers stand for hits; i = inactive; nt = no result given.

SMILES	ROCK2 blocker	SF1 activator	RORa activator	MT1-MMP txn act	JNK3 inh	PKA kinase inh
COc1ccc2oc(C(=O)C3CC3)c(N)c2c1	i	74.0	68.4	i	i	i
O=C(CSc1ccccn1)c1ccc(F)cc1	i	i	i	i	i	i
COCCNc1oc(-c2ccc(C)cc2)nc1C#N	i	60.6	i	i	i	i
Clc1c(CSc2nc3ccccc3o2)nc2ccccn12	i	i	i	nt	i	i
O=C(O)C1C2C=CC(C2)C1C(=O)NCCc1ccccc1 (stereo not given)	i	i	i	i	i	i
COC(=O)[C@@H]1C[C@H]1[C@@H](NC(=O)c1cccnc1)c1ccccc1	nt	nt	nt	i	nt	nt
CCC(CO)Nc1ncnc2c1cnn2-c1ccc(OC)cc1 (stereo not given)	i	101	61	i	i	i
COc1ccc(OCc2ccc(C(=O)O)cc2)cc1	i	64	i	i	i	i
Cn1c(-n2c(CCCN3C(=O)c4ccccc4C3=O)nc3ccccc3c2=O)nc2ccccc21	i	i	i	i	i	i
COc1ccc(-c2csc(N3CCOCC3)n2)cc1OC	i	i	60.9	i	i	i
COC(=O)[C@@]1(Cc2ccccc2)[C@H]2c3cc(C(=O)N4CCCC4)n(CCN4CCNC4=O)c3C[C@H]2CN1C(=O)c1ccccc1	nt	nt	nt	i	nt	nt
Clc1ccc(OCc2nnc(-c3ccccc3Br)o2)c(Cl)c1	i	i	90	i	i	i
CCOC(=O)c1sc2nc3c(cc2c1N)COC(C)(C)C3	i	53.0	i	i	i	i
CCNc1nc(-c2ccc(Cl)cc2)cs1	nt	i	50	i	nt	i
CCOC(=O)C1=C(C)N(CCCC(=O)O)C(=O)NC1c1ccccc1OS(=O)(=O)c1ccc2ccccc2c1 (stereo not given)	nt	nt	nt	i	nt	nt
Cc1ccc(-c2cc(-c3ccccc3)c3c(N)c(S(C)(=O)=O)sc3n2)cc1	nt	nt	nt	i	nt	nt
O=C(Nc1ccc2oc(-c3ccccc3F)nc2c1)c1ccc2c(c1)OCCO2	i	i	61.1	nt	i	i
COC(=O)CSc1n[nH]c(-c2ccncc2)n1	i	i	i	i	i	i
O=C(Nc1ccc(Cl)cc1)c1ccc2c(c1)OCO2	i	i	i	i	i	i
Cn1c(COc2ccccc2)nnc1SCC(=O)NCc1ccccc1	i	i	i	i	i	i
N#C/C(C(=O)Oc1ccccc1)=C1\C=CC=CN1	i	i	58.5	i	i	i
CCCCC(=O)Nc1ncc(Br)s1	i	i	i	i	28.2	i
COC(=O)CC(NC(=O)c1ccc(C)cc1)c1ccccc1 (stereo not given)	nt	nt	nt	i	nt	nt
CC(=O)Nc1ccc(S(=O)(=O)Nc2nnc(C3CCCCC3)s2)cc1	i	i	i	i	i	i
CCOC(=O)c1[nH]c(C)c(C(=O)Nc2ccc3c(c2)OCCO3)c1C	i	i	i	i	i	i
SMILES	ROCK2 blocker	SF1 activator	RORa activator	MT1-MMP txn act	JNK3 inh	PKA kinase inh
Cc1cc(C)n(Cc2cc(C)c(Cn3nc(C)cc3C)cc2C)n1	i	i	i	i	i	i
CCOc1ccc(C2C=C(c3ccccc3)Nc3nnnn32)cc1 (stereo not given)	i	i	56	i	i	i
Cc1ccccc1OCc1nc(-c2ccc(NC(=O)c3ccco3)cc2)no1	nt	i	58.2	i	nt	i
O=C(Nc1ccc(N2CCN(C(=O)c3ccc(Cl)cc3)CC2)cc1)c1cccnc1	i	i	i	i	i	i
CCOC(=O)Nc1ccc2c(C)cc(=O)oc2c1	i	55.6	53.1	i	i	i
O=C(Nc1ccc2c(c1)OCCO2)c1c(F)cccc1F	i	56.0	i	i	i	i
CN(CCC#N)C(=O)CSc1ncnc2sc(-c3ccccc3)cc12	i	i	52	i	i	i
COc1cc(C2NC(=O)NC(C)=C2C(=O)OC(C)(C)C)ccc1OCC(=O)O (stereo not given)	i	i	i	i	i	i
O=C(Nc1nnc(Cc2ccccc2)s1)c1cccs1	i	81.3	i	i	i	i
COc1ccccc1N1CCN(C(=O)c2ccc(CS(=O)(=O)c3ccccc3OC)o2)CC1	i	i	i	i	i	i
COc1ccc(-c2cc(C(=O)N3CCCCC3)no2)cc1OC	i	77	i	i	i	i
NC(=O)c1sc2nc3c(c(-c4cccs4)c2c1N)CCCC3	nt	i	i	i	nt	i
COc1cccc(C(=O)N2CCN(S(=O)(=O)Cc3ccccc3)CC2)c1OC	i	i	i	i	i	i
Cc1cc(NC(=O)c2ccco2)ncc1NC(=O)Cc1ccccc1	i	i	57	i	i	i
CC(=O)c1c(C)[nH]c(C(=O)NCCc2cccc(C)c2)c1C	i	71.0	i	i	i	i
CN(C)C=Nc1ccc2nn(-c3ccccc3)nc2c1	i	73.7	i	i	i	i
O=C(Nc1cnc2sccn2c1=O)c1ccccc1Cl	nt	52.0	i	i	nt	i
O=c1ccc(Cc2ccccn2)n[nH]1	nt	nt	nt	i	nt	nt
O=C(COc1ccc(F)cc1)N1CCC(c2ccccc2)C1 (stereo not given)	nt	nt	nt	2.1	nt	nt
O=C(Nc1ccc2c(c1)oc1ccccc12)c1ccc2c(c1)OCO2	i	i	i	i	i	i
Cc1ccc(-n2nnc3c(SCC(=O)NCc4ccco4)ncnc32)cc1	nt	i	i	i	nt	i
Cc1cc(N)n(-c2ncnc3scc(-c4ccc(Cl)cc4)c23)n1	nt	nt	nt	i	nt	nt
c1ccc2oc(SCc3cn4ccccc4n3)nc2c1	nt	i	58.1	i	nt	i
CSc1ccc(CNc2ccccn2)cc1	i	i	61.4	i	i	i
CCCSc1nnc(NC(=O)Nc2ccccc2)s1	i	52.6	i	i	i	i
SMILES	ROCK2 blocker	SF1 activator	RORa activator	MT1-MMP txn act	JNK3 inh	PKA kinase inh
Cc1nn(CCC#N)c(NC(=O)c2ccc(Cl)cc2Cl)c1P(=O)(Nc1ccc([N+](=O)[O-])cc1)N1CCOCC1 (stereo not given)	nt	nt	nt	i	nt	nt
COc1ccc(-c2cc3nc4n(c(=O)c3s2)CCOC4)cc1	i	i	i	i	i	i
COC(=O)c1ccccc1NC(=O)CN(c1ccc(OC)cc1)S(C)(=O)=O	nt	nt	nt	i	nt	nt
CCCc1ccc(OCc2nc(-c3ccc(NC(=O)c4ccco4)cc3)no2)cc1	i	49.7	i	i	i	i
CN(C(=O)CSc1nnc(-c2ccco2)o1)C1CCCCC1	i	i	50.1	i	i	i
O=C(N1CCOCC1)N1CCN(c2nc(-c3ccc(F)cc3)cs2)CC1	i	i	i	i	i	i
Cc1ccnc(NC(=O)Nc2ccc(F)cc2)c1	i	i	i	nt	i	i
Cc1ccc(N2C(=O)c3ccc(C(=O)N4CCN(c5ccccc5F)CC4)cc3C2=O)cc1	i	i	i	nt	i	i
COc1ccc(Nc2nccc3c2nnn3C)cc1	i	i	52.7	i	i	i
Cc1ccc(O)c(CNc2ccccn2)c1	i	i	i	i	i	i
Cn1c(=O)c2c3c(sc2n2c(SCC(=O)c4ccc(Cl)cc4)nnc12)COC(C)(C)C3	i	i	i	i	i	i
